Values after ≈ are worked out from the molar mass of the structure shown. Active and inactive are the calls of the source. The calls are words filed in the database; no cut-off is given here.
Legend:
Escherichia coli = assay: Antibacterial activity against Escherichia coli by broth dilution assay; format: functional
Outline: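 MIC99 by broth-dilution assay; antibacterial and culture details are in the Supporting Information.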

[1] = Solubility in water; format: physicochemical; settings: buffer
[2] = Binding affinity to DPH-doped model gram negative bacterial membrane (LPS/DPPE/DMPG lipids) assessed as increase in membrane fluidity by fluorescence anisotrophy
Outline: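 Vesicles of LPS, DPPE and DMPG doped with DPH were incubated with compound, and the change in DPH fluorescence anisotropy was recorded. Mean ± SD of three replicates, unpaired two-tailed t-test.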

Compound | MIC99 (Escherichia coli) | solubility [1] | Activity [2]
CSCC[C@H](N)C(=O)NCC(=O)O[C@@H]1CC[C@@]2(C)[C@@H](C1)C[C@@H](OC(=O)CNC(=O)[C@@H](N)CCSC)[C@@H]1[C@@H]2C[C@H](OC(=O)CNC(=O)[C@@H](N)CCSC)[C@]2(C)[C@@H]([C@H](C)CCC(=O)OCc3ccccc3)CC[C@@H]12 | 8 to 128 µM (≈ 8.51 to 136 µg/mL) | – | –
C[C@H](CCC(=O)OCc1ccccc1)[C@H]1CC[C@H]2[C@@H]3[C@H](OC(=O)CNC(=O)[C@@H](N)Cc4ccccc4)C[C@@H]4C[C@H](OC(=O)CNC(=O)[C@@H](N)Cc5ccccc5)CC[C@]4(C)[C@H]3C[C@H](OC(=O)CNC(=O)[C@@H](N)Cc3ccccc3)[C@]12C | inactive | – | –
C[C@H](CCC(=O)OCc1ccccc1)[C@H]1CC[C@H]2[C@@H]3[C@H](OC(=O)CNC(=O)[C@@H](N)Cc4c[nH]c5ccccc45)C[C@@H]4C[C@H](OC(=O)CNC(=O)[C@@H](N)Cc5c[nH]c6ccccc56)CC[C@]4(C)[C@H]3C[C@H](OC(=O)CNC(=O)[C@@H](N)Cc3c[nH]c4ccccc34)[C@]12C.Cl.Cl.Cl | inactive | Insoluble | inactive

Continued, values first:

MIC99 (Escherichia coli) | solubility [1] | Activity [2] | Compound
8 to 128 µM (≈ 6.73 to 108 µg/mL) | – | – | C[C@H](CCC(=O)OCc1ccccc1)[C@H]1CC[C@H]2[C@@H]3[C@H](OC(=O)CNC(=O)CN)C[C@@H]4C[C@H](OC(=O)CNC(=O)CN)CC[C@]4(C)[C@H]3C[C@H](OC(=O)CNC(=O)CN)[C@]12C
8 to 128 µM (≈ 7.06 to 113 µg/mL) | – | – | C[C@H](N)C(=O)NCC(=O)O[C@@H]1CC[C@@]2(C)[C@@H](C1)C[C@@H](OC(=O)CNC(=O)[C@H](C)N)[C@@H]1[C@@H]2C[C@H](OC(=O)CNC(=O)[C@H](C)N)[C@]2(C)[C@@H]([C@H](C)CCC(=O)OCc3ccccc3)CC[C@@H]12
